≈ marks a conversion by molar mass, not a printed value.
Assays:
Format in all cases: functional
Haemophilus influenzae = assay: Antibacterial activity against Haemophilus influenzae ATCC 49247 by broth microdilution technique
Outline: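 MIC by broth microdilution per CLSI guidelines with doubling dilutions of compounds. Before testing, organisms were grown on Mueller-Hinton chocolate agar. Values reported in µg/mL.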

Staphylococcus aureus [1] = assay: Antibacterial activity against inducible macrolide, licosamide and streptogramin-resistant Staphylococcus aureus 90256/97 by broth microdilution technique
Outline: (§1)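 MICs were determined by CLSI broth microdilution, with double dilutions of compound. Staphylococci were grown on Mueller–Hinton agar before testing. Results are given in µg/mL.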

Streptococcus pneumoniae [2] = assay: Antibacterial activity against inducible macrolide-resistant, constitutive licosamide and streptogramin-resistant Streptococcus pneumoniae 134 GR-Micro by broth microdilution technique
Outline: (§2)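 MICs were determined by CLSI broth microdilution, with double dilutions of compound. In the streptococcal medium, 5% horse serum replaced lysed blood. Streptococci were grown on Columbia agar with 5% sheep blood before testing. Results are given in µg/mL.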

Staphylococcus aureus [3] = assay: Antibacterial activity against efflux-mediated macrolide-resistant Staphylococcus aureus PK1 by broth microdilution technique; outline: as §1
Staphylococcus aureus [4] = assay: Antibacterial activity against erythromycin-sensitive Staphylococcus aureus ATCC 13709 by broth microdilution technique
Outline: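 MIC by broth microdilution per CLSI guidelines with doubling dilutions of compounds. Before testing, staphylococci were grown on Mueller–Hinton agar. Values reported in µg/mL.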

Streptococcus pyogenes [5] = assay: Antibacterial activity against efflux-mediated macrolide-resistant Streptococcus pyogenes 3 Finland by broth microdilution technique; outline: as §2
Streptococcus pyogenes [6] = assay: Antibacterial activity against erythromycin-sensitive Streptococcus pyogenes 3565 by broth microdilution technique
Outline: (§3)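 Streptococcal MICs by CLSI broth microdilution with doubling dilutions, but with 5% horse serum in the medium in place of lysed blood. Before testing, strains were grown on Columbia agar with 5% sheep blood. Values reported in µg/mL.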

Streptococcus pneumoniae [7] = assay: Antibacterial activity against constitutive macrolide, licosamide and streptogramin-resistant Streptococcus pneumoniae 58 Spain by broth microdilution technique; outline: as §2
Streptococcus pyogenes [8] = assay: Antibacterial activity against inducible macrolide, licosamide and streptogramin-resistant Streptococcus pyogenes Finland 11 by broth microdilution technique; outline: as §2
Streptococcus pneumoniae [9] = assay: Antibacterial activity against efflux-mediated macrolide-resistant Streptococcus pneumoniae Ci137 by broth microdilution technique; outline: as §2
Streptococcus pneumoniae [10] = assay: Antibacterial activity against erythromycin-sensitive Streptococcus pneumoniae SP030 by broth microdilution technique; outline: as §3
Moraxella catarrhalis = assay: Antibacterial activity against Moraxella catarrhalis ATCC 23246 by broth microdilution technique
Outline: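 MIC by broth microdilution per CLSI guidelines with doubling dilutions of compounds. Before testing, organisms were grown on Columbia agar with 5% sheep blood. Values reported in µg/mL.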

Staphylococcus aureus [11] = assay: Antibacterial activity against constitutive macrolide, licosamide and streptogramin-resistant Staphylococcus aureus PK2 by broth microdilution technique; outline: as §1
Streptococcus pyogenes [12] = assay: Antibacterial activity against constitutive macrolide, licosamide and streptogramin-resistant Streptococcus pyogenes 166 GR-Micro by broth microdilution technique; outline: as §2

Row | Compound | MIC (Haemophilus influenzae) | MIC (Staphylococcus aureus [1]) | MIC (Streptococcus pneumoniae [2]) | MIC (Staphylococcus aureus [3]) | MIC (Staphylococcus aureus [4]) | MIC (Streptococcus pyogenes [5]) | MIC (Streptococcus pyogenes [6]) | MIC (Streptococcus pneumoniae [7]) | MIC (Streptococcus pyogenes [8]) | MIC (Streptococcus pneumoniae [9]) | MIC (Streptococcus pneumoniae [10]) | MIC (Moraxella catarrhalis) | MIC (Staphylococcus aureus [11]) | MIC (Streptococcus pyogenes [12])
1 | CCOC(=O)c1cn(CC)c2ccc(C#CCN3CCN(CCC(=O)O[C@H]4[C@H](C)O[C@@H](O[C@H]5[C@H](C)[C@@H](O[C@@H]6O[C@H](C)C[C@H](N(C)C)[C@H]6O)[C@](C)(O)C[C@@H](C)CN(C)[C@H](C)[C@@H](OC)[C@](C)(O)[C@@H](CC)OC(=O)[C@@H]5C)C[C@@]4(C)OC)CC3)cc2c1=O | 32 µg/mL (≈ 27 µM) | > 64 µg/mL | 0.5 µg/mL (≈ 0.422 µM) | > 64 µg/mL | 4 µg/mL (≈ 3.38 µM) | 1 µg/mL (≈ 0.844 µM) | ≤ 0.125 µg/mL | 1 µg/mL (≈ 0.844 µM) | 0.25 µg/mL (≈ 0.211 µM) | ≤ 0.125 µg/mL | ≤ 0.125 µg/mL | 8 µg/mL (≈ 6.75 µM) | > 64 µg/mL | 32 µg/mL (≈ 27 µM)
2 | CC[C@H]1OC(=O)[C@H](C)[C@@H](O[C@H]2C[C@@](C)(OC)[C@@H](OCCCN3CCN(C/C=C/c4ccc5c(c4)c(=O)c(C(=O)O)cn5CC)CC3)[C@H](C)O2)[C@H](C)[C@@H](O[C@@H]2O[C@H](C)C[C@H](N(C)C)[C@H]2O)[C@](C)(O)C[C@@H](C)CN(C)[C@H](C)[C@@H](O)[C@]1(C)O | 16 µg/mL (≈ 14.2 µM) | > 64 µg/mL | > 64 µg/mL | 8 µg/mL (≈ 7.08 µM) | 2 µg/mL (≈ 1.77 µM) | 4 µg/mL (≈ 3.54 µM) | ≤ 0.125 µg/mL | 32 µg/mL (≈ 28.3 µM) | 1 µg/mL (≈ 0.885 µM) | 8 µg/mL (≈ 7.08 µM) | ≤ 0.125 µg/mL | 0.5 µg/mL (≈ 0.442 µM) | > 64 µg/mL | 64 µg/mL (≈ 56.6 µM)
3 | CCOC(=O)c1cn(CC)c2ccc(CCCN3CCN(CCC(=O)O[C@H]4[C@H](C)O[C@@H](O[C@H]5[C@H](C)[C@@H](O[C@@H]6O[C@H](C)C[C@H](N(C)C)[C@H]6O)[C@](C)(O)C[C@@H](C)CN(C)[C@H](C)[C@@H](OC)[C@](C)(O)[C@@H](CC)OC(=O)[C@@H]5C)C[C@@]4(C)OC)CC3)cc2c1=O | 32 µg/mL (≈ 26.9 µM) | > 64 µg/mL | 32 µg/mL (≈ 26.9 µM) | > 64 µg/mL | 4 µg/mL (≈ 3.37 µM) | 2 µg/mL (≈ 1.68 µM) | ≤ 0.125 µg/mL | 8 µg/mL (≈ 6.73 µM) | 2 µg/mL (≈ 1.68 µM) | 2 µg/mL (≈ 1.68 µM) | ≤ 0.125 µg/mL | 0.25 µg/mL (≈ 0.21 µM) | > 64 µg/mL | > 64 µg/mL
4 | CCOC(=O)c1cn(CC)c2ccc(CCCN3CCN(CCC(=O)O[C@H]4[C@H](C)O[C@@H](O[C@H]5[C@H](C)[C@@H](O[C@@H]6O[C@H](C)C[C@H](N(C)C)[C@H]6O)[C@](C)(O)C[C@@H](C)CN(C)[C@H](C)[C@@H](O)[C@](C)(O)[C@@H](CC)OC(=O)[C@@H]5C)C[C@@]4(C)OC)CC3)cc2c1=O | 2 µg/mL (≈ 1.7 µM) | > 64 µg/mL | ≤ 0.125 µg/mL | 64 µg/mL (≈ 54.5 µM) | 1 µg/mL (≈ 0.851 µM) | 0.5 µg/mL (≈ 0.426 µM) | ≤ 0.125 µg/mL | ≤ 0.125 µg/mL | ≤ 0.125 µg/mL | ≤ 0.125 µg/mL | ≤ 0.125 µg/mL | 0.25 µg/mL (≈ 0.213 µM) | > 64 µg/mL | 32 µg/mL (≈ 27.2 µM)
5 | CCOC(=O)c1cn(C2CC2)c2ccc(C#CCN3CCNCC3)cc2c1=O | > 64 µg/mL | > 64 µg/mL | > 64 µg/mL | > 64 µg/mL | > 64 µg/mL | > 64 µg/mL | > 64 µg/mL | > 64 µg/mL | > 64 µg/mL | > 64 µg/mL | > 64 µg/mL | > 64 µg/mL | > 64 µg/mL | > 64 µg/mL
6 | CCOC(=O)c1cn(CC)c2ccc(/C=C/CN3CCN(C(=O)OC(C)(C)C)CC3)cc2c1=O | > 64 µg/mL | > 64 µg/mL | > 64 µg/mL | > 64 µg/mL | > 64 µg/mL | > 64 µg/mL | > 64 µg/mL | > 64 µg/mL | > 64 µg/mL | > 64 µg/mL | 64 µg/mL (≈ 136 µM) | > 64 µg/mL | > 64 µg/mL | > 64 µg/mL
7 | CC[C@H]1OC(=O)[C@H](C)[C@@H](O[C@H]2C[C@@](C)(OC)[C@@H](OC(=O)CCN3CCN(CCCc4ccc5c(c4)c(=O)c(C(=O)O)cn5CC)CC3)[C@H](C)O2)[C@H](C)[C@@H](O[C@@H]2O[C@H](C)C[C@H](N(C)C)[C@H]2O)[C@](C)(O)C[C@@H](C)CN(C)[C@H](C)[C@@H](OC)[C@]1(C)O | 1 µg/mL (≈ 0.862 µM) | 4 µg/mL (≈ 3.45 µM) | 16 µg/mL (≈ 13.8 µM) | 0.25 µg/mL (≈ 0.215 µM) | ≤ 0.125 µg/mL | ≤ 0.125 µg/mL | ≤ 0.125 µg/mL | ≤ 0.125 µg/mL | ≤ 0.125 µg/mL | ≤ 0.125 µg/mL | ≤ 0.125 µg/mL | 0.5 µg/mL (≈ 0.431 µM) | > 64 µg/mL | 32 µg/mL (≈ 27.6 µM)
8 | CCOC(=O)c1cn(CC)c2ccc(C#CCN3CCNCC3)cc2c1=O | > 64 µg/mL | > 64 µg/mL | > 64 µg/mL | > 64 µg/mL | > 64 µg/mL | > 64 µg/mL | > 64 µg/mL | > 64 µg/mL | > 64 µg/mL | > 64 µg/mL | > 64 µg/mL | > 64 µg/mL | > 64 µg/mL | > 64 µg/mL
9 | CC[C@H]1OC(=O)[C@H](C)[C@@H](O[C@H]2C[C@@](C)(OC)[C@@H](O)[C@H](C)O2)[C@H](C)[C@@H](O[C@@H]2O[C@H](C)C[C@H](N(C)C)[C@H]2O)[C@](C)(OC)C[C@@H](C)C(=O)[C@H](C)[C@@H](O)[C@]1(C)O [CLARITHROMYCIN] | 8 µg/mL (≈ 10.7 µM) | > 64 µg/mL | > 64 µg/mL | 32 µg/mL (≈ 42.8 µM) | 0.25 µg/mL (≈ 0.334 µM) | 4 µg/mL (≈ 5.35 µM) | ≤ 0.125 µg/mL | > 64 µg/mL | 1 µg/mL (≈ 1.34 µM) | 4 µg/mL (≈ 5.35 µM) | ≤ 0.125 µg/mL | ≤ 0.125 µg/mL | > 64 µg/mL | > 64 µg/mL
10 | CCOC(=O)c1cn(CC)c2ccc(CCCN3CCN(CCC(=O)O[C@H]4[C@H](C)O[C@@H](O[C@H]5[C@H](C)[C@@H](O[C@@H]6O[C@H](C)C[C@H](N(C)C)[C@H]6O)[C@](C)(OC)C[C@@H](C)C(=O)[C@H](C)[C@@H](O)[C@](C)(O)[C@@H](CC)OC(=O)[C@@H]5C)C[C@@]4(C)OC)CC3)cc2c1=O | > 64 µg/mL | > 64 µg/mL | 16 µg/mL (≈ 13.6 µM) | > 64 µg/mL | 4 µg/mL (≈ 3.41 µM) | ≤ 0.125 µg/mL | ≤ 0.125 µg/mL | 8 µg/mL (≈ 6.82 µM) | 0.25 µg/mL (≈ 0.213 µM) | ≤ 0.125 µg/mL | ≤ 0.125 µg/mL | 4 µg/mL (≈ 3.41 µM) | > 64 µg/mL | 16 µg/mL (≈ 13.6 µM)

Reference: ChEMBL document CHEMBL1926518, “Synthesis of macrolones with central piperazine ring in the linker and its influence on antibacterial activity” (2011)
